Results from different studies.
Target: SRSF protein kinase 2 (SRPK2, Homo sapiens, UniProt P78362)

SMILES | assay | setting | endpoint | value
CCC1(CC)NC(=O)c2c(c3ccc(Cl)c(Cl)c3n2C)C1C#N (centres unmarked) | thermal stability, DSF | 10 µM | ΔTm | 0.1 °C
CC(C)(C)c1nc(-c2cccc(NS(=O)(=O)c3c(F)cccc3F)c2F)c(-c2ccnc(N)n2)s1 | enzyme activity, inhibitor, radiometric | 1 µM | remaining activity | 111%
COc1cc2ncnc(Nc3ccc(Oc4ccccc4)cc3C)c2cc1OC | enzyme activity, inhibitor | 1 µM | inhibition | 0%
Cn1c2c(c3ccc(Cl)c(Cl)c31)C(C#N)C1(CCOCC1)NC2=O (centres unmarked) | thermal stability, DSF | 10 µM | ΔTm | 0.2 °C
N#CCCc1ccc2c(c1)-c1[nH]c3ccc([N+](=O)[O-])cc3c1CC(=O)N2 | cell-free assay | 0.5 µM | remaining signal | 109%
CN1CCN(c2cnc3c(C4CCN(C(=O)c5ccc(OC(F)(F)F)cc5N)CC4)ncnc3c2)CC1 | cell-free assay, competition with immobilised ligand | 1 µM | remaining binding | 78%
CN1CC(Oc2cnc(C#N)cc2-c2ccn3nc(NC(=O)C4CC4)cc3c2)C1 | enzyme activity, inhibitor | 1 µM | inhibition | 6%
CNC(=O)Nc1ccc2c(c1)[C@@]1(CC2)OC(=O)N(CC(=O)N(Cc2ccc(F)cc2)[C@@H](C)C(F)(F)F)C1=O | cell-free assay, competition with immobilised ligand | 1 µM | remaining binding | 100%
CCOc1cc(-c2nncn2C)ccc1Nc1ncc2cc(C)nc(NCC(C)(C)C)c2n1 | enzyme activity, inhibitor, FRET | 1 µM | inhibition | < 15%
Cn1c2c(Cl)c(Cl)ccc2c2cc[nH]c(=O)c21 | thermal stability, DSF | 10 µM | ΔTm | -0.2 °C
CNCc1ccccc1-c1csc([C@@H](C)Nc2nc(C)nc3cc(OC)c(OC)cc23)c1 | cell-free assay, competition with immobilised ligand | 1 µM | remaining binding | 61%
CC1(C)NC(=O)c2[nH]c3c(Cl)c(Cl)ccc3c2C1C#N (centres unmarked) | thermal stability, DSF | 10 µM | ΔTm | 0.4 °C
CNC(=O)c1ccc(Nc2ncc(C(F)(F)F)c(NCc3nccnc3N(C)S(C)(=O)=O)n2)cc1 | cell-free assay, competition with immobilised ligand | 0.1 µM | remaining binding | 100%
CCN(CC)c1ccc(C2=NNC(=O)CC2C)cc1[N+](=O)[O-] (centres unmarked) | enzyme activity, inhibitor | 10 µM | remaining activity | 100%
CC(C)(O)[C@H]1CC[C@H](Nc2ccc3ncc(-c4cccc(C(F)(F)F)c4)n3n2)CC1 | enzyme activity, inhibitor | 1 µM | remaining activity | 94.5%
C[C@@H]1CCN(C(=O)CC#N)C[C@@H]1N(C)c1ncnc2[nH]ccc12 | cell-free assay, inhibitor | 0.5 µM | remaining signal | 90.7%

SMILES | assay | setting | endpoint | value
O=C(Nc1cnn(-c2csc(C(=O)NC3COC3)c2)c1)Nc1ccccc1Cl | enzyme activity, inhibitor | 5 µM | remaining activity | 95.6%
Cc1cc(NC(=O)c2cccc3cc(-c4cccc5[nH]nc(N)c45)ccc23)ccc1F | enzyme activity, inhibitor | 0.1 µM | activity vs control | 103%
Cn1c2c(c3ccccc31)C(C#N)C(C)(C)NC2=O (centres unmarked) | thermal stability, DSF | 10 µM | ΔTm | 0 °C
CCN(CC)CCNC(=O)c1c(C)[nH]c(/C=C2\C(=O)Nc3ccc(F)cc32)c1C | enzyme activity, inhibitor | 10 µM | inhibition | 37%
CC(C1CC1)n1cnc2c(NCc3cccc(C(F)(F)F)c3)nc(NCCN(C)C)nc21 (centres unmarked) | enzyme activity, inhibitor | 5 µM | inhibition | > 50%
CO[C@@H](C)c1c(Nc2ccc([C@H](N(C)C(=O)C3CCS(=O)(=O)CC3)C(F)(F)F)cc2)cnc2cc(Cl)nn12 | cell-free assay, competition with immobilised ligand | 1 µM | remaining binding | 100%
COc1cc(-c2cc(-c3ccc(N4CCNCC4)cc3)cnc2C)cc(OC)c1OC | enzyme activity, inhibitor | 0.1 µM | inhibition | 2%
Nc1ncnc2occ(-c3ccc(NC(=O)Nc4cc(C(F)(F)F)ccc4F)cc3)c12 | cell-free assay, inhibitor | 20 µM | remaining signal | 100%
CN1CCC2(CC1)NC(=O)c1c(c3ccc(Cl)c(Cl)c3n1C)C2C#N (racemic) | thermal stability, DSF | 10 µM | ΔTm | 0.7 °C
Cc1ccc(Nc2nccc(N(C)c3ccc4c(C)n(C)nc4c3)n2)cc1S(N)(=O)=O | enzyme activity, inhibitor | 10 µM | inhibition | 4%
CCOCCn1cc(C(=O)Nc2ccc(-n3nc(-c4cccnc4)cc3C(F)(F)F)cn2)ccc1=O | cell-free assay, competition with immobilised ligand | 1 µM | remaining binding | 100%
Cn1c2c(c3ccc(Cl)c(Cl)c31)C(C#N)C1(CCCCC1)NC2=O (racemic) | thermal stability, DSF | 10 µM | ΔTm | 0.2 °C
CCC(=N\O)/C(C)=C/c1ccc(F)cc1 | cell-free assay, competition with immobilised ligand | 1 µM | remaining binding | 75%
CNC(=O)c1cc(Oc2ccc(NC(=O)Nc3ccc(Cl)c(C(F)(F)F)c3)cc2)ccn1 | enzyme activity, inhibitor | 10 µM | inhibition | 12%
COc1cccc(CNC(=O)c2nc3scc(COCc4ccc(C(=O)O)cc4)c3c(=O)[nH]2)c1 | cell-free assay, competition with immobilised ligand | 1 µM | remaining binding | 100%
O=C1Nc2ccc(Cl)cc2C1=Cc1cc(Cl)c(O)c(Cl)c1 | cell-free assay | 0.5 µM | remaining signal | 95.2%
